“Also recorded” adds a separate entry of the source. One block for each compound: values may come before it.
Legend:
Cytotoxicity assay = type: cell-based, murine; conditions: mouse, 3T3-L1 cells
3T3-L1 = test: Cytotoxicity assay; type: cell-based, murine; conditions: 3T3-L1; tested concentrations up to 1mM
[1] = tested on: Normal mouse fibroblast (ATCC: CRL-2907); test: Nascent; type: cell-based; conditions: CA 50 μM, 2 h
Procedure, shortened: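 Mouse embryonic fibroblasts (CRL-2907) seeded at 2 × 10^4/well on 1% gelatin-coated slides and cultured 12 h at 37 °C in phenol red–free IMDM with 10% FBS. Test compound (50 µM) or DMSO given 2 h before click labelling with an alkyne o-propargyl-puromycin probe. Cycloheximide (20 nM, 30 min prior) served as positive control. Confocal imaging at 20×; whole-image montage quantified.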

[2] = tested on: 3T3-L1 adipogenesis gene transcripts; test: qRT-PCR gene expression during 3T3-L1 adipogenesis; type: cell-based, murine
Procedure, shortened: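 Steady-state transcript levels measured by qRT-PCR in 3T3-L1 cells going through the induction/insulin differentiation protocol, on days 0, 1, 2 and 7. Treated cells compared with differentiating-medium and non-differentiating-medium controls.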

[3] = tested on: 11β-HSD1, PPARγ, PGC-1α protein expression in 3T3-L1; test: Western blot analysis during 3T3-L1 adipogenesis; type: cell-based, murine
Procedure, shortened: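 3T3-L1 cells in non-differentiating medium, differentiating medium, differentiating medium + rosiglitazone, or differentiating medium + test compound (50 µM); sampled on days 3 and 7. Lysed in Tris/NaCl/EDTA/EGTA buffer with Triton X-100, deoxycholate, SDS, glycerol and protease/phosphatase inhibitors. 30 µg total protein loaded; tubulin used as loading control. Bands quantified; n = 3, means ± SEM.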

[4] = tested on: 11β-HSD1 in J774.1 macrophage; conditions: LPS activated murine J774.1 macrophage; cited from earlier work
[5] = tested on: human visceral and subcutaneous preadipocytes; test: Preadipocyte differentiation assay; type: cell-based
Procedure, shortened: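 Human visceral or subcutaneous preadipocytes (≤ passage 3) plated at 100,000 cells/well and grown to confluency. Day 0: induction medium ± hydrocortisone hemisuccinate (50 µg/mL) plus vehicle (0.2% DMSO), rosiglitazone (2 µM) or test compound (50, 100 µM); non-differentiating medium as control. Differentiation medium plus treatment from 48 h, refreshed every 48–72 h for 9–14 days. Fixed in 10% buffered formaldehyde; Oil Red O relatively quantified.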

3T3-L1 preadipocytes = test: Preadipocyte differentiation assay; type: cell-based, murine
Procedure, shortened: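 3T3-L1 cells (passages 1–16) seeded at 2.5 × 10^5/well on 0.1% gelatin. Day 0, 24 h after near-confluence: switched to induction DMEM (high glucose, 10% FBS, 0.5 mM IBMX). After 48 h: DMEM + 10% FBS + 10 µg/mL insulin. Negative control kept in non-differentiating medium; positive control differentiating medium + DMSO. Test compound 50–100 µM; run to day 7–10. Oil Red O stained; extracted dye read at 462 nm.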

Human PPARγ = target: T1, Human PPARγ (Homo sapiens, UniProt P37231); test: Human PPARγ reporter antagonist assay; type: cell-based; conditions: stimulation by rosiglitazone (20 nM); 40 μM to 2 nM
T1 sequence (P37231 238-505 limits assumed): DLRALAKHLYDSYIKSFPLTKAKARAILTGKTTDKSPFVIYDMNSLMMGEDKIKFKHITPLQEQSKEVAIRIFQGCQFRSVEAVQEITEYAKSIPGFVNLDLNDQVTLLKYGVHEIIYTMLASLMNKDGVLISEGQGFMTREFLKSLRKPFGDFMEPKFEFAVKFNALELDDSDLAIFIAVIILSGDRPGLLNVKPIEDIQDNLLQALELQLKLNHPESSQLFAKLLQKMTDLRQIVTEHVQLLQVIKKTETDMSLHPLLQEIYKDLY

3T3-L1 cells = test: Mitochondria evaluation by confocal microscopy; type: cell-based, murine; conditions: 3T3-L1 adipogenesis assay, day 7, CA 50 μM
Procedure, shortened: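 3T3-L1 cells put through the adipogenesis protocol in 8-well chambers, test compound 50 µM. On day 7, live cells stained with MitoTracker Deep Red (50 nM final) and Hoechst 33342, PBS-washed, and imaged by spinning-disk confocal at 63×. Mean mitochondrial tracker intensity quantified.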

Human GR = target: T2, Human GR (Homo sapiens, UniProt P04150); test: Human glucocorticoid receptor; type: cell-based; conditions: transiently GR-transfected MDA-MB-231 cells, 100 nM dexamethasone, 50 μM CA
T2 sequence (P04150 1-777): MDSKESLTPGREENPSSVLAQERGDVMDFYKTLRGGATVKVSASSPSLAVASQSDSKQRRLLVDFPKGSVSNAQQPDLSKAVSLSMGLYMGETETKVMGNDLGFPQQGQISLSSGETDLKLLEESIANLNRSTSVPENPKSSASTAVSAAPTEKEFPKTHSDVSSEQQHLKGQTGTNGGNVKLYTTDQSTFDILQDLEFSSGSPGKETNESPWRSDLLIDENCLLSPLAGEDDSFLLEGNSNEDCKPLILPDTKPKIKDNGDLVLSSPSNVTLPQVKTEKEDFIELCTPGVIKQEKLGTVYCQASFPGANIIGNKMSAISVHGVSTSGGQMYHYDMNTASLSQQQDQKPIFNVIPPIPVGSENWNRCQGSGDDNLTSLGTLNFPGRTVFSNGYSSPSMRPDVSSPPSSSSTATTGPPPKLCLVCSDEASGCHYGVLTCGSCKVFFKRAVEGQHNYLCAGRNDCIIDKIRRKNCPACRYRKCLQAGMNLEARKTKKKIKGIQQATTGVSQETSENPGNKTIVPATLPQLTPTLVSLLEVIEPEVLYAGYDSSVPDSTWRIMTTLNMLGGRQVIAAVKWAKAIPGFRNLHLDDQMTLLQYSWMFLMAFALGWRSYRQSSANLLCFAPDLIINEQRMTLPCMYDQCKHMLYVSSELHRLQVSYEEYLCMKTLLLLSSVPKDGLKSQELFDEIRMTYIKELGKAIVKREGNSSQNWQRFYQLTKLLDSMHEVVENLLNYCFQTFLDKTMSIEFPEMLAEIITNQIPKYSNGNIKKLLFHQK
Procedure, shortened: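 MDA-MB-231 cells transiently transfected, via Lipofectin, with a GR response element–luciferase reporter or a negative-control reporter. Seeded at 5000 cells/well for 12 h at 37 °C, then switched to phenol red–free DMEM with 2% charcoal-stripped FBS. Test compound (50 µM) or DMSO added 1 h before 100 nM dexamethasone induction; 4 h treatment. Luciferase luminescence read; n = 3, means ± SEM.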

11β-HSD2 = conditions: cited from earlier work
Human 11β-HSD1 = Human 11β-HSD1 (Homo sapiens, UniProt P28845, C272S); test: Biochemical assay of 11β-HSD1; conditions: 11β-HSD1 Ki
Solubility = type: physicochemical

Sequence of Human 11β-HSD1 (P28845 24-292 C272S): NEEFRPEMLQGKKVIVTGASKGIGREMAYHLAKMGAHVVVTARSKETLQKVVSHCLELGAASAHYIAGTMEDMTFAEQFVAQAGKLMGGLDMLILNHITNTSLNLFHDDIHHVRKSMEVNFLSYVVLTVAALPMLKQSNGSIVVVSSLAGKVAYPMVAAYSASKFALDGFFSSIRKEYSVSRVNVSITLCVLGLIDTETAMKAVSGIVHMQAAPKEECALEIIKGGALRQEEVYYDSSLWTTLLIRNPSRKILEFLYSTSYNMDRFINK

Compound: CC1=CC[C@@]2(C[C@H]1O)[C@@H](C(C)C)CC[C@H]2C(=O)O (single isomer, unassigned) [ent-1, (−)-Colletoic Acid]
EC50 at 72 h (Cytotoxicity assay): > 500 µM

Compound: CC1=CC[C@@]2(C[C@@H]1O)[C@@H](C(=O)O)CC[C@H]2C(C)C [Compound 1, (+)-colletoic acid]
EC50 at 72 h (Cytotoxicity assay): > 500 µM
cytotoxicity (cell viability) (3T3-L1): no cytotoxicity
global protein synthesis compared to DMSO control [1]: No significant changes
FABP4 and FASN mRNA expression, lower than in differentiated control cells ([2]; 3T3-L1): at least 10 fold
PGC-1α mRNA expression, differentiated control cells versus CA-treated cells ([2]; 3T3-L1): at least ten-fold greater
C/EBPα, β and δ mRNA expression ([2]; 3T3-L1, day 1–2, vs differentiated control): significant reduction
PPARγ and PGC-1α mRNA expression level ([2]; 3T3-L1, vs differentiated cells): greatly reduced
11β-HSD1 mRNA expression ([2]; 3T3-L1, vs differentiated control cells): reduced
PGC-1α, 11β-HSD1 and PPARγ protein expression ([3]; 3T3-L1, day 3, CA 50 μM): No significant change
PGC-1α, 11β-HSD1 and PPARγ protein expression ([3]; 3T3-L1, day 7, CA 50 μM): down-regulation
conversion of [3H]-cortisone to [3H]-cortisol [4]: inhibits the conversion
effect when added at day 3 after induction ([5]; human preadipocytes): no quantifiable effect
inhibition of adipogenesis in human preadipocytes ([5]; human visceral and subcutaneous preadipocytes, 10–14 days, CA 50–100 μM): modest inhibition of adipogenesis
effect on adipogenesis when added after day 3 (3T3-L1 preadipocytes; 3T3-L1): little to no significant effect
inhibition of adipogenesis (Oil Red O staining) (3T3-L1 preadipocytes; 3T3-L1, 7 days, compound added at induction, CA 50–100 μM): clearly inhibited adipogenesis
lipid droplets (LipidTox) compared to NDM control cells (3T3-L1 preadipocytes; 3T3-L1, CA 50 μM): no significant difference
PPARγ antagonistic activity (Human PPARγ): no quantifiable PPARγ antagonistic activity
mitochondrial mass (mitochondrial tracker mean intensity) (3T3-L1 cells): less mitochondrial mass
GR activation (Human GR): did not inhibit GR activation
11β-HSD2 inhibition (11β-HSD2): no observable 11β-HSD2 inhibition

Compound: CC1(C)[C@@H](OC(=O)CCC(=O)O)CC[C@]2(C)[C@H]3C(=O)C=C4[C@@H]5C[C@@](C)(C(=O)O)CC[C@]5(C)CC[C@@]4(C)[C@]3(C)CC[C@@H]12 [Compound 4, carbenoxolone, reference compound]
EC50 at 72 h (Cytotoxicity assay): > 500 µM

Compound: COC(=O)[C@H]1CC[C@@H](C(C)C)[C@@]12CC=C(C)[C@@H](O)C2 [Compound 5]
EC50 at 72 h (Cytotoxicity assay): > 500 µM

Compound: CC1=CC[C@@]2(C[C@@H]1O)[C@@H](C(N)=O)CC[C@H]2C(C)C [Compound 6]
EC50 at 72 h (Cytotoxicity assay): > 500 µM

Compound: CC1=CC[C@@]2(C[C@@H]1O)[C@H](C(=O)O)CC[C@H]2C(C)C [Compound 7]
EC50 at 72 h (Cytotoxicity assay): > 500 µM

Compound: CC(=O)O[C@H]1C[C@]2(CC=C1C)[C@@H](C(=O)O)CC[C@H]2C(C)C [Compound 8]
EC50 at 72 h (Cytotoxicity assay): > 500 µM

Compound: CC1=CC[C@@]2(CC1=O)[C@@H](C(=O)O)CC[C@H]2C(C)C [Compound 9]
EC50 at 72 h (Cytotoxicity assay): > 500 µM

Compound: CC1=CC[C@@]2([C@H](O)C1)[C@@H](C(=O)O)CC[C@H]2C(C)C [Compound 10]
EC50 at 72 h (Cytotoxicity assay): > 500 µM

Compound: CC(=O)O[C@@H]1C[C@@](C)(O)CC[C@]12[C@@H](C(=O)O)CC[C@H]2C(C)C [Compound 11]
EC50 at 72 h (Cytotoxicity assay): > 500 µM

Compound: CC(C)[C@@H]1CC[C@H](C(=O)O)[C@]12C[C@@H](O)[C@@](C)(O)[C@@H](O)C2 [Compound 12]
EC50 at 72 h (Cytotoxicity assay): > 500 µM

Compound: C=C1CC[C@@]2(C(OC)[C@@H]1O)[C@@H](C(=O)O)CC[C@H]2C(C)C (stereo partly shown) [Compound 13]
EC50 at 72 h (Cytotoxicity assay): > 500 µM

Compound: C=C1CC[C@@]2(C[C@@H]1OC(C)=O)[C@@H](C(=O)O)CC[C@H]2C(C)C [Compound 14]
EC50 at 72 h (Cytotoxicity assay): > 500 µM

Compound: C=C1CC[C@@]2(C[C@@H]1O)[C@@H](C(=O)O)CC[C@H]2C(C)C [Compound 15]
EC50 at 72 h (Cytotoxicity assay): > 500 µM

activity relative to compound 15 (Human 11β-HSD1): five-fold less activity
Compound: C=C1CC[C@]2(C[C@@H]1O)[C@H](C)CC[C@@H]2C(=O)O [Compound 16]
EC50 at 72 h (Cytotoxicity assay): > 500 µM

Compound: CC1=CC[C@@]2([C@H](O)C1)[C@@H](C(=O)O)CC[C@H]2C1CCCCC1 [Compound 18]
EC50 at 72 h (Cytotoxicity assay): > 500 µM

solubility properties (Solubility): acceptable and similar to CA
Compound: CC1=CC[C@@]2(C=C1)[C@@H](C(=O)O)CC[C@H]2C1CCCCC1 [Compound 19]

solubility properties (Solubility): acceptable and similar to CA
Compound: CC1=CC[C@@]2(C[C@@H]1O)[C@@H](C(=O)O)CC[C@H]2C1CCCCC1 [Compound 20]
EC50 at 72 h (Cytotoxicity assay): > 500 µM
increase of potency over CA (Human 11β-HSD1): three-fold increase of potency; also recorded: three-fold increase in potency

— article PMC8688139 (Journal of medicinal chemistry, 2019)
